Measured values collected from several papers.
Lines come from different studies, so protocols differ.
Effect on: cell growth or viability

CC(C)[C@@H]1NC(=O)[C@H](Cc2c[nH]cn2)NC1=O — IC50 (NCI-H446; SRB): > 15 µM
Cc1ccc(S(=O)(=O)n2cc(/C=N/NC(=O)Cc3cc(F)cc(F)c3)c3ccccc32)cc1 — IC50 (MCF-10A; MTT; 48 h): > 50 µM
Nc1ccn([C@@H]2O[C@H](CO)[C@@H](O)C2(F)F)c(=O)n1 — IC50 (4T1; MTT; 48 h): 3.37 µg/mL
Cc1ccc(S(=O)(=O)n2cc(/C=N/NC(=O)c3cccnc3)c3ccccc32)cc1 — IC50 (MCF-10A; MTT; 48 h): > 50 µM
COc1ccc2c(c1)C(=O)C(=O)N2CCn1ncc2c(=O)[nH]cnc21 — IC50 (BALB/3T3 clone A31; SRB; 72 h): 21.7 µg/mL
CC(=O)c1ccc2cc(S(=O)(=O)Nc3cccnc3)ccc2c1 — IC50 (MDCK; neutral red; 48 h): 20.7 µM
COc1cccc2c1C(=O)c1c(O)c3c(c(O)c1C2=O)C[C@@](O)(C(=O)CO)C[C@@H]3O[C@H]1C[C@H](N)[C@H](O)[C@H](C)O1 — IC50 (NCI-H446; 96 h): 0.0365 µM
Nc1nnc(-c2ccccc2O)cc1N1CC2CCC(C1)N2c1ccnc(F)c1 — IC50 (VCaP; ATP luminescence; 7 days): > 1 µM
CC(=O)c1ccc2cc(S(=O)(=O)Nc3ccccc3C)ccc2c1 — IC50 (MDCK; neutral red; 48 h): 21.8 µM
COc1cccc2c1C(=O)c1c(O)c3c(c(O)c1C2=O)C[C@@](O)(C(=O)CO)C[C@@H]3O[C@H]1C[C@H](N)[C@H](O)[C@H](C)O1 — IC50 (NCI-H446; SRB): 0.8 µM
NC(=S)N/N=C1\C(=O)N(CCn2ncc3c(=O)[nH]cnc32)c2ccc(Cl)cc21 — IC50 (BALB/3T3 clone A31; SRB; 72 h): 14.3 µg/mL
CCCCC(=O)Nc1ccc(-c2ccc3ncn(CCC)c(=O)c3c2)cn1 — IC50 (human PBMC; CCK-8; 72 h): > 10 µM
COc1ccc2c(c1)/C(=N/NC(N)=S)C(=O)N2CCn1ncc2c(=O)[nH]cnc21 — IC50 (BALB/3T3 clone A31; SRB; 72 h): 77.5 µg/mL
N#Cc1ccc(-c2cc(COc3cc(C(F)(F)F)nc4ccccc34)on2)cc1 — IC50 (K562; MTS; 72 h): 83.2 µM
Cc1ccc(S(=O)(=O)n2cc(/C=N/NC(=O)c3ccc(C(F)(F)F)cc3)c3ccccc32)cc1 — IC50 (MCF-10A; MTT; 48 h): > 50 µM
O=C1C(=O)N(CCn2ncc3c(=O)[nH]cnc32)c2ccc(F)cc21 — IC50 (BALB/3T3 clone A31; SRB; 72 h): 19.6 µg/mL
CC(=O)O[C@@]12CO[C@@H]1C[C@H](O)[C@@]1(C)C(=O)[C@H](O)C3=C(C)[C@@H](OC(=O)[C@H](O)[C@@H](NC(=O)OC(C)(C)C)c4ccccc4)C[C@@](O)([C@@H](OC(=O)c4ccccc4)[C@H]21)C3(C)C — IC50 (MCF-10A; MTT; 48 h): > 100 µM
CC(=O)c1ccc2cc(S(=O)(=O)Nc3ccccn3)ccc2c1 — IC50 (MDCK; neutral red; 48 h): 88.8 µM
O=C1C(=O)N(CCn2ncc3c(=O)[nH]cnc32)c2ccc(Cl)cc21 — IC50 (BALB/3T3 clone A31; SRB; 72 h): 11.4 µg/mL
C/C(=C\C(=O)N[C@H](C(=O)N1CCC[C@H]1C(=O)N(c1ccccc1)c1ccc(I)cc1)C(C)(C)C)c1ccc(OP(=O)(O)O)cc1 — IC50 (JHH7; CCK-8): 7.19 µM
Cc1ncsc1-c1ccc(CNC(=O)[C@@H]2C[C@@H](O)CN2C(=O)[C@@H](NC(=O)C2(F)CC2)C(C)(C)C)c(OCCOc2ccc(CN3CCN(c4cc(-c5ccccc5O)nnc4N)CC3)cc2)c1 — IC50 (VCaP; ATP luminescence; 7 days): 0.0246 µM
CC(=O)c1ccc2cc(S(=O)(=O)Nc3ccccc3)ccc2c1 — IC50 (MDCK; neutral red; 48 h): 90.9 µM
Cc1ccc(S(=O)(=O)n2cc(/C=N/NC(=O)c3ccc([N+](=O)[O-])cc3)c3ccccc32)cc1 — IC50 (MCF-10A; MTT; 48 h): > 50 µM
NC(=O)c1cnc(NCCc2ccc(O)c(Cl)c2)nc1NCc1ccccc1 — IC50 (JHH7; CCK-8; 48 h): 1.29 µM
Cc1ccc(S(=O)(=O)n2cc(/C=N/NC(=O)c3cc4ccccc4cc3O)c3ccccc32)cc1 — IC50 (MCF-10A; MTT; 48 h): > 50 µM
COc1cc([C@@H]2c3cc4c(cc3[C@@H](O[C@@H]3O[C@@H]5CO[C@@H](C)O[C@H]5[C@H](O)[C@H]3O)[C@H]3COC(=O)[C@H]23)OCO4)cc(OC)c1O — IC50 (K562; MTS; 72 h): 0.03 µM
Cc1ccc(S(=O)(=O)n2cc(/C=N/NC(=O)c3cccc(Cl)c3)c3ccccc32)cc1 — IC50 (MCF-10A; MTT; 48 h): > 50 µM
C=CC(C)(C)c1[nH]cnc1/C=C1/NC(=O)[C@H](C(C)C)NC1=O — IC50 (NCI-H446; SRB): 2 µM
COc1cc(C2C3=C(COC3=O)N(CCO)c3cc4c(cc32)CCC4)cc(OC)c1OC (stereo not shown) — IC50 (4T1; ATP luminescence; 48 h): 0.85 µM
FC(F)(F)c1ccc(-c2cc(COc3cc(C(F)(F)F)nc4ccccc34)on2)cc1 — IC50 (K562; MTS; 72 h): > 100 µM
CCOC(=O)c1c(C)nc2ccc(-c3ccc(F)cc3F)cc2c1O — IC50 (MCF-10A; MTT; 48 h): ≥ 100 µM
